Structures can show the parent of a compound that is named as a salt. The source made the active and inactive calls. No cut-off for these calls is given here.
What was measured:
[1] = target: T1, Potassium voltage-gated channel subfamily A member 5 (Homo sapiens, UniProt P22460); assay: Inhibition of human Kv1.5 channel expressed in HEK293 cells by whole cell patch clamp assay; assay type: cell-based
How it was run: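 Whole-cell patch clamp was done on transfected HEK293 cells, harvested by trypsin and used the same day, with 4–6 MΩ pipettes at 25 °C. IKur was elicited by 500-ms steps to +60 mV from a −80 mV holding potential at 0.1 Hz. Compound was applied at least 5 min after current stabilization. IC50 came from cell-by-cell Hill fits, with at least 3 cells per concentration; mean ± SD.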

[2] = (§1) Apparent permeability from basolateral to apical side in MDCK cells; assay type: ADME, cell-based, Canis lupus familiaris; conditions: dog
How it was run: (§2)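 Bidirectional transport (apical→basolateral and basolateral→apical) was measured in parental MDCK cells and in MDR1-MDCK cells, which stably express multidrug resistance gene 1, to assess P-glycoprotein substrate status. Apparent permeability coefficients (Papp) were determined for each direction. Efflux ratios are ratios of the directional Papp values, computed per cell line. Mean ± SD, n = 3.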

[3] = tested on: MDR1; assay: (§3) Apparent permeability from apical to basolateral side in MDCK cells expressing MDR1; assay type: ADME, cell-based, Canis lupus familiaris; conditions: dog, MDCK-MDR1; how it was run: as §2
[4] = Dissociation constant, pKa of the compound; assay type: physicochemical
How it was run: (§4)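 pKa and log D at pH 7.4 were determined by Avdeef–Bucher potentiometric titration on a Gemini Profiler instrument.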

[5] = tested on: MDCK; assay: Efflux ratio of permeability from apical to basolateral over basolateral to apical in MDCK cells; assay type: ADME, cell-based, Canis lupus familiaris; conditions: dog; how it was run: as §2
[6] = tested on: MDCK; assay: Efflux ratio of permeability from apical to basolateral over basolateral to apical in MDCK cells expressing MDR1; assay type: ADME, cell-based, Canis lupus familiaris; conditions: dog; how it was run: as §2
[7] = tested on: MDR1; assay: (§5) Apparent permeability from basolateral to apical side in MDCK cells expressing MDR1; assay type: ADME, cell-based, Canis lupus familiaris; conditions: dog, MDCK-MDR1; how it was run: as §2
[8] = (§6) Apparent permeability from apical to basolateral side in MDCK cells; assay type: ADME, cell-based, Canis lupus familiaris; conditions: dog; how it was run: as §2
[9] = Partition coefficient, log D of the compound at pH 7.4; assay type: physicochemical; conditions: octanol/water; how it was run: as §4
[10] = tested on: Rattus norvegicus; assay: Inhibition of Cacl2-Ach-induced atrial fibrillation Sprague-Dawley rat model assessed as reduction in duration of atrial fibrillation at 1.25 mg/kg, ip during day 1 to day 3; assay type: functional, organism-based; set-up: dose 1.25 mg/kg; conditions: Cardiac atrium
[11] = tested on: Rattus norvegicus; assay: Inhibition of Cacl2-Ach-induced atrial fibrillation Sprague-Dawley rat model assessed as increase in atrial effective refractory period at 1.25 mg/kg, ip; conditions: Cardiac atrium
[12] = tested on: Rattus norvegicus; assay: Inhibition of Cacl2-Ach-induced atrial fibrillation Sprague-Dawley rat model assessed as reduction in duration of atrial fibrillation at 1.25 mg/kg, ip during day 4 to day 7; assay type: functional, organism-based; set-up: dose 1.25 mg/kg; conditions: Cardiac atrium
[13] = target: T1, Potassium voltage-gated channel subfamily A member 5; assay: Inhibition of human Kv1.5 channel expressed in HEK293 cells at 11 uM by whole cell patch clamp assay; assay type: cell-based
[14] = Toxicity in SPF mouse compound administered through iv; assay type: organism-based; conditions: in vivo
How it was run: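 Acute toxicity by tail-vein iv injection in SPF mice: 70 animals in 7 groups, one given distilled water (30 mL/kg) and six given 84.6, 79.8, 75.3, 71, 67 or 63.2 mg/kg. Behaviour, mental state, excrement and death observed continuously over 0-0.5 h, every 0.5 h to 6 h, then daily for 15 days. LD50 derived by the Bliss-Finney method.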

[15] = tested on: Rattus norvegicus; assay: Inhibition of Cacl2-Ach-induced atrial fibrillation Sprague-Dawley rat model assessed as increase in atrial effective refractory period at 2.5 mg/kg, ip; conditions: Cardiac atrium
[16] = tested on: Rattus norvegicus; assay: Inhibition of Cacl2-Ach-induced atrial fibrillation Sprague-Dawley rat model assessed as reduction in duration of atrial fibrillation at 2.5 mg/kg, ip during day 4 to day 7; assay type: functional, organism-based; set-up: dose 2.5 mg/kg; conditions: Cardiac atrium
[17] = tested on: Rattus norvegicus; assay: Inhibition of Cacl2-Ach-induced atrial fibrillation Sprague-Dawley rat model assessed as reduction in duration of atrial fibrillation at 2.5 mg/kg, ip during day 1 to day 3; assay type: functional, organism-based; set-up: dose 2.5 mg/kg; conditions: Cardiac atrium
[18] = tested on: MDCK; assay: as §1; assay type: ADME, cell-based, Canis lupus familiaris; conditions: dog; how it was run: as §2
[19] = tested on: MDCK; assay: as §6; assay type: ADME, cell-based, Canis lupus familiaris; conditions: dog; how it was run: as §2
[20] = tested on: MDCK; assay: as §3; assay type: ADME, cell-based, Canis lupus familiaris; conditions: dog, mdck; how it was run: as §2
[21] = tested on: MDCK; assay: as §5; assay type: ADME, cell-based, Canis lupus familiaris; conditions: dog, mdck; how it was run: as §2

T1 sequence (P22460 whole entry): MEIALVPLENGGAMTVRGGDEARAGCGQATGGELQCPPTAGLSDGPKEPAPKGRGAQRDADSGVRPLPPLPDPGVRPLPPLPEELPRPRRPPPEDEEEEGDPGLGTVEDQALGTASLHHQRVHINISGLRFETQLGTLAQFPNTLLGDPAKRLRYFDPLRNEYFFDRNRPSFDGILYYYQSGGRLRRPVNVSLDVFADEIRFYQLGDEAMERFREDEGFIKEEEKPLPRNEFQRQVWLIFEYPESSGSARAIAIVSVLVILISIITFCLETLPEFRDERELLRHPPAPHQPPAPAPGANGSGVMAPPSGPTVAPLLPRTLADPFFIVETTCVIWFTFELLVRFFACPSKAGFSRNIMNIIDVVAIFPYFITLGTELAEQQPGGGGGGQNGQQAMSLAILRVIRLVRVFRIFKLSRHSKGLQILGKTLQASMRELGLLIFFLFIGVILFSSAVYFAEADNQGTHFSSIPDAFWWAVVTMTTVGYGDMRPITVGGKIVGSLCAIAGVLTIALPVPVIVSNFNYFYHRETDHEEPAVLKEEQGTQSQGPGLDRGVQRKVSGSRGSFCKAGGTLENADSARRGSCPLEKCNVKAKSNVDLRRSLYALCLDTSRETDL

COc1ccc(NC(=O)CN2CCN(CCOc3ccccc3)CC2)cc1
IC50 [1]: 10.1 µM

N#Cc1ccc(OCCN2CCN(CC(=O)Nc3ccccc3)CC2)cc1
IC50 [1]: 9.1 µM

O=C(CN1CCN(CCOc2ccccc2)CC1)Nc1nccs1
IC50 [1]: 29.3 µM

Cc1ccccc1OCCN1CCN(C(=O)c2cccs2)CC1
IC50 [1]: 13.5 µM

O=C(CN1CCN(CCOc2ccc(Cl)cc2)CC1)Nc1nccs1
IC50 [1]: 5.18 µM

Cc1ccc(NC(=O)CN2CCN(CCOc3ccccc3)CC2)cc1
IC50 [1]: 16.1 µM

Cc1cccc(C)c1OCCN1CCN(CC(=O)Nc2nccs2)CC1
IC50 [1]: 85.9 µM

O=C(c1cccs1)N1CCN(CCOc2ccc(OC(F)(F)F)cc2)CC1
IC50 [1]: 6.44 µM

O=C(c1cccs1)N1CCN(CCOc2ccc(Cl)cc2Cl)CC1
Papp B→A [2]: 19.1 ×10⁻⁶ cm/s | Papp A→B [3]: 39.1 ×10⁻⁶ cm/s | pKa [4]: 5.23 | Ratio [5]: 0.89 | Ratio [6]: 1.24 | IC50 [1]: 1.48 µM | Papp B→A [7]: 31.5 ×10⁻⁶ cm/s | Papp A→B [8]: 17 ×10⁻⁶ cm/s | logD [9]: 3.73

Cc1ccc(OCCN2CCN(CC(=O)Nc3nccs3)CC2)cc1C
IC50 [1]: 50.2 µM

O=C(CN1CCN(CCOc2ccc(Cl)cc2)CC1)Nc1ccccc1Cl
IC50 [1]: 3.59 µM

N#Cc1ccc(OCCN2CCN(C(=O)c3cccs3)CC2)cc1
IC50 [1]: 10.2 µM

O=C(CN1CCN(CCOc2ccccc2)CC1)Nc1ccccc1
IC50 [1]: 28.6 µM

CCCCc1oc2ccc(NS(C)(=O)=O)cc2c1C(=O)c1ccc(OCCCN(CCCC)CCCC)cc1 [DRONEDARONE HYDROCHLORIDE]
Activity [10]: inactive | Activity [11]: Active | IC50 [1]: 2.37 µM | Activity [12]: Active

CCOc1ccccc1OCCN1CCN(CC(=O)Nc2nccs2)CC1
inhibition [13]: 11.9%

COc1ccc(C(=O)N2CCN(CCOc3ccccc3)CC2)cc1
IC50 [1]: 16.1 µM

O=C(c1ccccc1Cl)N1CCN(CCOc2ccccc2)CC1
IC50 [1]: 56.7 µM

O=C(c1cccs1)N1CCN(CCOc2ccc(F)cc2)CC1
IC50 [1]: 12.7 µM

CCOC(=O)c1ccc(OCCN2CCN(CC(=O)Nc3nccs3)CC2)cc1
inhibition [13]: 32.1%

O=C(c1ccccc1)N1CCN(CCOc2ccccc2)CC1
IC50 [1]: 38.8 µM

O=C(CN1CCN(CCOc2ccccc2Cl)CC1)Nc1nccs1
IC50 [1]: 3.39 µM

Cc1ccccc1OCCN1CCN(CC(=O)Nc2ccccc2)CC1
IC50 [1]: 11.8 µM

O=C(c1cccs1)N1CCN(CCOc2ccc(Br)cc2)CC1
IC50 [1]: 12.2 µM

COc1ccc(NC(=O)CN2CCN(CCOc3ccc(Cl)cc3)CC2)cc1
IC50 [1]: 2.62 µM

N#Cc1ccc(OCCN2CCN(C(=O)c3ccccc3)CC2)cc1
IC50 [1]: 4.23 µM

O=C(c1cccs1)N1CCN(CCOc2ccc(Cl)cc2)CC1
Papp B→A [2]: 21.9 ×10⁻⁶ cm/s | LD50 [14]: 73.7 mg/kg | Papp A→B [3]: 16.1 ×10⁻⁶ cm/s | pKa [4]: 6.35 | Activity [10]: inactive | Activity [15]: Active | Ratio [5]: 0.97 | Ratio [6]: 0.84 | Activity [11]: Active | Activity [16]: Active | Activity [17]: inactive | IC50 [1]: 0.72 µM | Papp B→A [7]: 19.3 ×10⁻⁶ cm/s | Activity [12]: Active | Papp A→B [8]: 21.3 ×10⁻⁶ cm/s | logD [9]: 1.94

CC(C)NCC(O)c1ccc(NS(C)(=O)=O)cc1 (stereo unspecified)
Activity [15]: Active | Activity [16]: Active | Activity [17]: inactive

Cc1ccc(C(=O)N2CCN(CCOc3ccc(Cl)cc3)CC2)cc1
IC50 [1]: 4.51 µM

COc1ccc(C(=O)N2CCN(CCOc3ccc(Cl)cc3)CC2)cc1
IC50 [1]: 5.5 µM

COc1ccc(OCCN2CCN(C(=O)c3cccs3)CC2)cc1
IC50 [1]: 21.9 µM

Cc1ccccc1OCCN1CCN(CC(=O)Nc2nccs2)CC1
Papp [18]: 34.2 ×10⁻⁶ cm/s | Papp A→B [3]: 28.9 ×10⁻⁶ cm/s | pKa [4]: 7.11 | Ratio [5]: 1.09 | Ratio [6]: 0.92 | IC50 [1]: 1.24 µM | Papp B→A [7]: 32.3 ×10⁻⁶ cm/s | Papp [19]: 32.2 ×10⁻⁶ cm/s | logD [9]: 2.45

O=C(CN1CCN(CCOc2ccc(OC(F)(F)F)cc2)CC1)Nc1nccs1
Papp [18]: 16.9 ×10⁻⁶ cm/s | Papp [20]: 16.3 ×10⁻⁶ cm/s | pKa [4]: 6.74 | Ratio [5]: 1.5 | Ratio [6]: 1.42 | IC50 [1]: 2.29 µM | Papp [21]: 19.6 ×10⁻⁶ cm/s | Papp [19]: 12.2 ×10⁻⁶ cm/s | logD [9]: 3.94

COc1ccc(NC(=O)CN2CCN(CCOc3ccc(C#N)cc3)CC2)cc1
IC50 [1]: 14.5 µM

Cc1ccc(OCCN2CCN(CC(=O)Nc3nccs3)CC2)cc1
IC50 [1]: 8.93 µM

O=C(c1ccccc1)N1CCN(CCOc2ccc(Cl)cc2)CC1
IC50 [1]: 3.97 µM

Cc1ccc(NC(=O)CN2CCN(CCOc3ccc(Cl)cc3)CC2)cc1
IC50 [1]: 5.02 µM

O=C(CN1CCN(CCOc2ccc(OC(F)(F)F)cc2)CC1)Nc1ccccc1
IC50 [1]: 7.33 µM

O=C(c1cccs1)N1CCN(c2ccc(OC(F)(F)F)cc2)CC1
IC50 [1]: 48.4 µM

Cc1ccc(OCCN2CCN(CC(=O)Nc3nccs3)CC2)c(C)c1
IC50 [1]: 17.2 µM

COc1ccc(OCCN2CCN(CC(=O)Nc3nccs3)CC2)cc1
IC50 [1]: 9.13 µM

N#Cc1ccc(OCCN2CCN(CC(=O)Nc3nccs3)CC2)cc1
Papp [18]: 16.7 ×10⁻⁶ cm/s | Papp [20]: 18.9 ×10⁻⁶ cm/s | pKa [4]: 6.37 | Ratio [5]: 1.14 | Ratio [6]: 1.14 | IC50 [1]: 0.97 µM | Papp [21]: 19.8 ×10⁻⁶ cm/s | Papp [19]: 14.8 ×10⁻⁶ cm/s | logD [9]: 1.72

Cc1ccc(OCCN2CCN(C(=O)c3ccccc3)CC2)cc1
IC50 [1]: 25.3 µM

O=C(CN1CCN(CCOc2ccc(Cl)cc2)CC1)Nc1ccccc1
IC50 [1]: 4.38 µM

O=C(CN1CCN(CCOc2ccc3ccccc3c2)CC1)Nc1nccs1
IC50 [1]: 68 µM

Cc1ccc(NC(=O)CN2CCN(CCOc3ccc(C#N)cc3)CC2)cc1
IC50 [1]: 4.49 µM

Cc1ccc(OCCN2CCN(C(=O)c3cccs3)CC2)cc1
Papp B→A [2]: 31.1 ×10⁻⁶ cm/s | Papp A→B [3]: 25.6 ×10⁻⁶ cm/s | pKa [4]: 6.4 | Ratio [5]: 0.64 | Ratio [6]: 0.78 | IC50 [1]: 1.52 µM | Papp B→A [7]: 32.8 ×10⁻⁶ cm/s | Papp A→B [8]: 20 ×10⁻⁶ cm/s | logD [9]: 3.24

CC(C)(C)c1ccc(OCCN2CCN(CC(=O)Nc3nccs3)CC2)cc1
IC50 [1]: 63.2 µM

O=C(c1cccs1)N1CCN(CCOc2ccccc2Cl)CC1
IC50 [1]: 9.74 µM

O=C(c1cccs1)N1CCN(CCOc2ccccc2)CC1
IC50 [1]: 37.5 µM

Cc1ccc(C(=O)N2CCN(CCOc3ccccc3)CC2)cc1
IC50 [1]: 7.14 µM

O=C(CN1CCN(CCOc2ccccc2)CC1)Nc1ccccc1Cl
IC50 [1]: 29.4 µM

From ChEMBL document CHEMBL3259670, “Discovery of 1-aryloxyethyl piperazine derivatives as Kv1.5 potassium channel inhibitors (part I)” (Eur J Med Chem, 2014)
